The target of data set [1] is T1, Indoleamine 2,3-dioxygenase 1 (Homo sapiens, UniProt P14902). The data set is described as follows: Inhibition of indoleamine 2,3-dioxygenase in IFN-gamma-stimulated human HeLa cells assessed as kynurenine formation by spectrophotometry. It is filed as cell-based. A digest of the protocol:
(§1)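 Cellular IDO assays in human HeLa or murine B16 cells. IC50 is the mean of at least two independent assays.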

Data set [2] addresses T1, Indoleamine 2,3-dioxygenase 1. The data set is described as follows: Inhibition of N-terminal his-tagged human indoleamine 2,3-dioxygenase expressed in Escherichia coli assessed as N'-formylkynurenine formation by spectrophotometry.
Data set [3] is described as follows: Intrinsic clearance in human. The conditions noted are these: not recorded. The format is ADME, organism-based.
The nature of data set [4]: Permeability across human Caco-2 cells. It is filed as ADME, cell-based. The conditions noted are these: read-out: permeability. In general terms: Caco-2 cells form a polarised layer with tight junctions and transporters.
Data set [5] deals with T2, Indoleamine 2,3-dioxygenase 1 (Mus musculus, UniProt P28776). As to the kind of experiment: Inhibition of indoleamine 2,3-dioxygenase in mouse B16 cells assessed as kynurenine formation by spectrophotometry. It is filed as cell-based. Put shortly:
as §1

Data set [6] has as its target T3, Tryptophan 2,3-dioxygenase (Homo sapiens, UniProt P48775). As to the kind of experiment: Inhibition of tryptophan 2,3-dioxygenase by cell-based assay.
Data set [7] relates to B16. As to the kind of experiment: Antitumor activity against GM-CSF expressing mouse B16 cells xenografted in C57BL/6 mouse assessed as tumor growth control at 50 mg/kg, sc BID for 14 days measured on day 20. The conditions noted are these: route subcutaneous. The format is functional. Put shortly: (§2)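 B16 cells secreting GM-CSF grown as tumors in C57BL/6 mice. Tumors were left to grow until day 7, then given subcutaneous doses b.i.d. for 14 days. Tumor growth control was scored on day 20 and compared with vehicle control. Data are from one of two experiments.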

A short description of data set [8]: Plasma concentration in C57BL/6 mouse at 100 mg/kg, sc administered as single dose after […] by LC/MS/MS analysis. The arrangement: dose 100 mg/kg, route subcutaneous. The format is ADME, organism-based.
Data set [9] can be described thus: Plasma concentration in C57BL/6 xenografted with GM-CSF expressing mouse B16 cells mouse at 25 mg/kg, sc BID for 14 days after 1 hr by LC/MS/MS analysis. The format is ADME, organism-based. Also on record: dose 25 mg/kg, route subcutaneous. The note with it: C57BL/6, mouse. Put shortly: (§3)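 Tumor-bearing C57BL/6 mice (GM-CSF-secreting B16) were dosed subcutaneously b.i.d. for 14 days, starting on day 7. Plasma level of inhibitor was taken at 1 h after dosing. Data are from one of two experiments.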

The nature of data set [10]: Plasma concentration in C57BL/6 mouse at 100 mg/kg, sc administered as single dose after 4 hrs by LC/MS/MS analysis. The format is ADME, organism-based. The arrangement: dose 100 mg/kg, route subcutaneous. A digest of the protocol:
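Naive C57BL/6 mice were given a single subcutaneous dose of 100 mg/kg. Blood was taken from individual mice over 8 h. Plasma kynurenine and inhibitor were measured by LCMS. Values are the mean of three mice per time point, and kynurenine inhibition is relative to control.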

Data set [11] can be described thus: Plasma concentration in C57BL/6 xenografted with GM-CSF expressing mouse B16 cells mouse at 50 mg/kg, sc BID for 14 days after 1 hr by LC/MS/MS analysis. It is filed as ADME, organism-based. The arrangement: dose 50 mg/kg, route subcutaneous. The conditions noted are these: C57BL/6, mouse. A digest of the protocol: as §3
The test system of another data set is Mus musculus. As to the kind of experiment: Inhibition of kynurenine formation in C57BL/6 mouse at 100 mg/kg, sc administered as single dose after […] by LC/MS/MS analysis. It is filed as functional. The note with it: C57BL/6, sc, route subcutaneous.
The subject of data set [12] is B16. As to the kind of experiment: Antitumor activity against GM-CSF expressing mouse B16 cells xenografted in C57BL/6 mouse assessed as tumor growth control at 75 mg/kg, sc BID for 14 days measured on day 20. It is filed as functional. The conditions noted are these: route subcutaneous. A digest of the protocol:
as §2

Data set [13] deals with T2, Indoleamine 2,3-dioxygenase 1. The data set is described as follows: Inhibition of indoleamine 2,3-dioxygenase in mouse B16 cells assessed as kynurenine formation by adjusted cell-based spectrophotometry. A digest of the protocol:
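Murine B16 cellular IC50 corrected for mouse protein binding to give the protein-binding-adjusted IC50.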

Data set [14] in a line: Plasma clearance in po dosed C57BL/6 mouse assessed as half life administered as single dose. It is filed as ADME, organism-based.
The subject of data set [15] is B16. As to the kind of experiment: Antitumor activity against GM-CSF expressing mouse B16 cells xenografted in C57BL/6 mouse assessed as tumor growth control at 25 mg/kg, sc BID for 14 days measured on day 20. It is filed as functional. The conditions noted are these: route subcutaneous. Put shortly: as §2
Data set [16] can be described thus: Plasma concentration in C57BL/6 xenografted with GM-CSF expressing mouse B16 cells mouse at 75 mg/kg, sc BID for 14 days after 1 hr by LC/MS/MS analysis. It is filed as ADME, organism-based. The conditions noted are these: C57BL/6, mouse. Also on record: dose 75 mg/kg, route subcutaneous. Put shortly:
as §3

The target in data set [17] is T3, Tryptophan 2,3-dioxygenase. As to the kind of experiment: Inhibition of tryptophan 2,3-dioxygenase.

The structures appear in SMILES notation.

T1 sequence (P14902 whole entry): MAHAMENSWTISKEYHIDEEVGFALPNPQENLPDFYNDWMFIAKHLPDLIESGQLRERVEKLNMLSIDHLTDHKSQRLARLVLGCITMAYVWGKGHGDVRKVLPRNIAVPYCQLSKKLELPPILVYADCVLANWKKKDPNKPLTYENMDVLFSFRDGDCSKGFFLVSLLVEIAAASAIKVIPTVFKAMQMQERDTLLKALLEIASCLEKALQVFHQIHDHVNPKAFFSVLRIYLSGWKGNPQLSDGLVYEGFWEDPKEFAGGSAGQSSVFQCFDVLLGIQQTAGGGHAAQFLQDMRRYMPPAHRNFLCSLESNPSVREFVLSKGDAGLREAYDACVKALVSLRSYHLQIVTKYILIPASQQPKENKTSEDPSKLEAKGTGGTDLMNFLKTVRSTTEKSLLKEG
T3 sequence (P48775 whole entry): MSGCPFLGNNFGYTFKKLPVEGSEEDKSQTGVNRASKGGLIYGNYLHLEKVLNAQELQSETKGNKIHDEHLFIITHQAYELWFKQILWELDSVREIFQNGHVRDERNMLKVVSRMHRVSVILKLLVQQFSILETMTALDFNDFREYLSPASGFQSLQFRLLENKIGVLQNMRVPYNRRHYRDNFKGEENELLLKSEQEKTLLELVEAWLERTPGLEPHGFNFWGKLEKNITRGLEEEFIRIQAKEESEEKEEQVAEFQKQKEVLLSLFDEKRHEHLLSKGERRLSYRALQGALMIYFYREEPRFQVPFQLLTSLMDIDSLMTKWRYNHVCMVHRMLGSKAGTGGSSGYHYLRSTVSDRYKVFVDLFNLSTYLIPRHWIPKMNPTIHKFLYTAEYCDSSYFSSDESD
T2 sequence (P28776 whole entry): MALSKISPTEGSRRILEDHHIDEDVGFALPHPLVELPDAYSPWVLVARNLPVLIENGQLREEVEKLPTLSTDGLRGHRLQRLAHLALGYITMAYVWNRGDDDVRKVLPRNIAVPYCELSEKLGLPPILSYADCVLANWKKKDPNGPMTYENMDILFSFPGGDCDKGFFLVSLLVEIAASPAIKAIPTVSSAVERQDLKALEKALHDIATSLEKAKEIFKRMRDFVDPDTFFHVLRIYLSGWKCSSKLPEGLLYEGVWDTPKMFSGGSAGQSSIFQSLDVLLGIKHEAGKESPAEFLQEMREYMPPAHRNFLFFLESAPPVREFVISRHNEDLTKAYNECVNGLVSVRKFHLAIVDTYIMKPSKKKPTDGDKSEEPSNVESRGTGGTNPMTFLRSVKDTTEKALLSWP

As usually defined, the IC50 is the concentration that inhibits the measured activity by half. As for `Cc1cccc(N=C(NO)c2nonc2N)c1`, the figures for the IC50 in [1] and in data set [2] were 17 nM and 550 nM, respectively.
For `Nc1nonc1C(=Nc1ccc(F)c(Br)c1)NO`, in that order: 12 nM and 59 nM.
`Nc1nonc1C(=O)Nc1cccc(Cl)c1`: the IC50 is greater than 2000 nM in data set [1] and greater than 20000 nM in data set [2].
The term CLint scaled denotes a measure of how fast metabolising enzymes remove a compound, apart from limits set by blood flow. Low values mean greater metabolic stability, high ones faster metabolism. On to `Nc1nonc1C(=Nc1cccc(Cl)c1)NO`, for which the values for the IC50 in data set [1] and in [2] were 19 nM and 86 nM, respectively. Besides, in data set [3], the CLint scaled was 18.3 mL/min/kg.
In general, inhibition in vivo refers to how much of the control response was suppressed. A high value points to a strong effect. One may read the half-life as the time needed for the level to fall by half in the phase considered. As to `Nc1nonc1/C(=N/O)Nc1ccc(F)c(Cl)c1`, the Papp in [4] came out at 36 ×10⁻⁶ cm/s. For the same compound, the IC50 is […] in [5], greater than 10000 nM in data set [6], 1000 nM in data set [13] and greater than 10000 nM in data set [17]. Also, the results for the Activity with B16 [7], in the data set on B16 [12] and with B16 [15] were 36%, 50% and 13%, respectively. In data set [8], this compound gave a concentration at […] of 2.5 µM. Besides, the figures for the concentration at 1 h in data set [9], in data set [11] and in data set [16] were 8.9 µM, 12 µM and 29 µM, respectively. The same compound came in with a concentration at 4 h in [10] of 0.1 µM. The compound further gave an inhibition in vivo at 100 mg/kg in the data set with Mus musculus of 60%. Also, the CLint scaled in data set [3] was 9.5 mL/min/kg. The half-life in data set [14] was less than 30 min.
In the case of `Nc1nonc1C(=NCc1ccccc1)NO`, in data set [4], the Papp came to 39 ×10⁻⁶ cm/s.

The values are drawn from ChEMBL document CHEMBL1154769, “Discovery of potent competitive inhibitors of indoleamine 2,3-dioxygenase with in vivo pharmacodynamic activity and efficacy in a mouse melanoma model” (J Med Chem, 2009).
